Screens as filed in PubChem.
Only some compounds are listed: those with a hit (about 2.5% of all), similar ones and a draw of the others.
SIAE inh = blocks human sialic acid acetylesterase. SIAE FP-Rh probe binding, fluorescence polarization. actives 0.69% (n = 370,000). inhibition, % at 9.66 µM;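 active means inhibition above a cutoff: mean of compounds within the control limits plus 3 SD of those, cut at about 17% in these data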;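 further: 0% = plate median of compound wells and 100% = probe without SIAE protein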
Target sequence (Q9HAT2 whole entry, looked up): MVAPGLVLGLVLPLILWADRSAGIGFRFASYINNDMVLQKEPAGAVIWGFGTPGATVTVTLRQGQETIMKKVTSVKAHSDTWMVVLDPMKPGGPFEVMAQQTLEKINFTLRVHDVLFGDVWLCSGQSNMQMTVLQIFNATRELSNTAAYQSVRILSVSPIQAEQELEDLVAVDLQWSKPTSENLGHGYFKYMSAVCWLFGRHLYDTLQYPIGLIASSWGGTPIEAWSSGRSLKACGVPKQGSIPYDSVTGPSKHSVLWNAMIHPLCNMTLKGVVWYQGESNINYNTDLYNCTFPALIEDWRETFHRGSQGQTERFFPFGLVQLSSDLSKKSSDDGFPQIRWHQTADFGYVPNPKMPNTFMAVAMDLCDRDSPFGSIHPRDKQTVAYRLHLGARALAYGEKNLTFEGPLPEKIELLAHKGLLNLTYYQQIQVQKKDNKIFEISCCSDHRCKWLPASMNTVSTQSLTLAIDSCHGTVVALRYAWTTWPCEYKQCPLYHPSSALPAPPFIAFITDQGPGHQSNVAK
ABHD4 inh = inhibitors of mouse ABHD4; purified mABHD4, FP-Rh probe fluorescence polarization; actives 0.54% (n = 370,000); Q8VD66; inhibition, % at 8.92 µM;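 active means inhibition exceeding the mean over every tested compound plus 3 SD, cut at about 30% in these data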;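 further: 0% = plate median of compound wells and 100% = S159A mutant with DMSO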
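Test system: mABHD4 protein | Buffer or medium: HEPES pH 7.0 buffer, 150 mM NaCl, 0.01% Pluronic F-127 | Probe or stimulus: FP-Rh fluorescent activity-based probe, added after compound pre-incubation | Timing: Pre-incubation 45 min, probe exposure 60 min, at 25 °C | Technique: Fluorescence polarization, excitation 525 nm, emission 598 nm, BODIPY TMR filters | Repeats: Single well per compound (singlicate)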
rCAG RNA binder = binds r(CAG) RNA repeats; r(CAG) RNA repeat, TO-PRO-1 dye displacement fluorescence; inhibition, % at 3 µM; actives 1.3% (n = 370,000); AID 651821;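 active means inhibition above the plate cutoff, the mean of all test compounds on that plate plus 3 SD, cut at about 35% in these data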;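 further: 0% = DMSO alone and 100% = 100 µM mitoxantrone as full dye displacement; higher means more dye released from RNA so lower well fluorescence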
HTRA1 inhibitor = HTRA1 (human) protease inhibition; recombinant HTRA1, FP-rhodamine activity-based probe, fluorescence polarization; AID 504803; actives 0.5% (n = 340,000); inhibition, % at 5.96 µM; in the data active means inhibition above about 36%;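 further: 0% = enzyme with DMSO and 100% = wells lacking enzyme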
TCR-CD3 inh = blocks the human TCR-CD3 interaction; TAMRA-labeled TCR probe fluorescence, biochemical; inhibition, % at 9.4 µM; actives 0.37% (n = 360,000); AID 651800; in the data active means inhibition above about 19%;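 further: recombinant mutant TCR 2C K166C tagged with TAMRA read by polarization; 0% = receptor in buffer alone and 100% = receptor with positive control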
SIAE inh conf = human SIAE inhibition, confirmation; shares compounds with SIAE inh; SIAE FP-Rh activity-based probe, fluorescence polarization; inhibition, % at 9.66 µM; actives 13% (n = 2,300); AID 1117263;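 active means mean inhibition of the replicates above the hit cutoff set in the primary screen, cut at about 17% in these data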;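 further: 0% = SIAE with DMSO and probe and 100% = probe without SIAE; inhibitors lower polarization as more probe stays unbound to SIAE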
Numbers without * were called inactive; nt = no result shown.

SMILES	SIAE inh	ABHD4 inh	rCAG RNA binder	HTRA1 inhibitor	TCR-CD3 inh	SIAE inh conf
COc1cc(NC2=Nc3cccc4cccc2c34)cc(OC)c1OC	24.2*	0.3	-0.3	0.4	1.7	8.6
Cc1cccc(N(CC(=O)N2CCCC2)S(=O)(=O)c2ccccc2)c1C	22.3*	0.7	-8.5	1.1	-11.6	0.3
CCSc1nc2c(c(=O)[nH]1)C(C(C)C)C(C#N)=C(N)O2 (centres undefined)	4.0	-5.0	-0.5	-0.2	-0.3	nt
Brc1ccc(-c2ccc3c(n2)CCCN3Cc2ccccn2)cc1	-6.9	-7.9	9.1	nt	2.0	nt
O=C(N/N=C/c1c(O)ccc2ccccc12)c1[nH]ncc1Br	18.6*	17.3	24.5	32.7	10.6	-4.9
COc1ccc2nc(SCc3cnc(C)nc3N)[nH]c2c1	19.1*	9.6	-0.6	1.3	4.0	-3.9
O=C(NCc1ccccc1)C12CN(Cc3ccccc3)CC1C(c1ccc([N+](=O)[O-])cc1)=NO2 (centres undefined)	2.8	0.5	3.0	-9.1	2.5	nt
COc1ccc2c(Cl)c(C(=O)N/N=C/c3c(C)[nH]c4ccccc34)sc2c1	23.3*	7.4	27.6	0.0	-8.1	10.2
COCCNC(=O)C1Nc2ccc(OC(F)(F)F)cc2C2C=CCC12 (centres undefined)	13.1	29.3	29.4	33.0	2.9	nt
COC(=O)c1cc(OC)nc(OC)c1	-7.0	0.5	-2.2	4.4	-10.0	nt
Cn1c(SCC(=O)NC(=O)c2cccc([N+](=O)[O-])c2)nnc1-c1ccc(F)cc1	22.8*	-3.1	3.7	0.6	7.5	4.6
CC(C)(C)c1c(Cl)c(O)c(-c2ccccc2)c(=O)n1-c1ccccc1	19.5*	-3.0	6.1	nt	-0.3	0.0
Cc1nn(Cc2ccc(Cl)cc2Cl)c(C)c1NC(=O)C1C2CCC(O2)C1C(=O)O (centres undefined)	20.2*	0.1	-5.5	-5.2	4.0	3.4
CCOc1ncccc1C(=O)N1CCN(S(=O)(=O)c2ccc3c(c2)OCCO3)CC1	21.9*	-1.6	-1.4	0.8	8.0	-2.9
Clc1ccc(-c2csc(N3CCCCCC3)n2)cc1	76.2*	-13.8	-0.5	-0.3	-5.5	4.8
Nc1ccn([C@@H]2O[C@H](C(=O)N[C@H](Cc3ccccc3)C(=O)N3CCC(F)(F)CC3)[C@@H](O)[C@H]2O)c(=O)n1	45.1*	5.0	0.8	nt	3.4	52.5*
CCSc1nnc(NC(=O)CSc2nc(C)cc(C)n2)s1	2.9	-3.2	-2.6	-2.9	-3.3	nt
O=C(Nc1ccc(Nc2ccccc2)cc1)c1cc([N+](=O)[O-])ccc1Cl	24.0*	1.9	9.2	21.8	2.4	8.5
COc1cc(OC)cc(C(=O)NNC(=O)c2ccc(S(=O)(=O)N(C)c3ccccc3OC)cc2)c1	-0.8	0.3	1.2	-7.9	-5.0	nt
O=C(NCCc1c[nH]c2ccccc12)C1CCN(S(=O)(=O)c2ccc(F)cc2)CC1	4.3	-0.2	-2.6	6.5	7.9	nt
CCOc1ccc(CCNC(=O)CCCn2c(=O)c3cccn3c3cccnc32)cc1OCC	22.3*	-14.5	-7.7	4.1	-2.6	-3.4
CCc1nnc(NS(=O)(=O)c2ccc(NC(=S)NC(=O)c3cccnc3)cc2)s1	2.8	-2.5	18.5	1.2	7.3	nt
COCCN(Cc1ccc(C)cc1)C(=O)[C@H]1O[C@@H](n2cnc(C(N)=O)n2)[C@H](O)[C@@H]1O	21.0*	-8.1	-1.4	nt	-7.3	19.8*
O=C1OC[C@@H]2CCCN2C(=O)[C@@H](CC(=O)N(CCO)Cc2ccccc2)C/C=C\C[C@H]1Cc1ccc(F)cc1	-4.8	7.5	-6.6	-0.5	4.2	nt
Nc1nccc2c1ncn2C1OC(CO)C(O)C1O (centres undefined)	-11.3	-6.8	1.2	-1.9	3.9	nt
SMILES	SIAE inh	ABHD4 inh	rCAG RNA binder	HTRA1 inhibitor	TCR-CD3 inh	SIAE inh conf
COc1ccc(C)cc1NC(=O)C(c1ccccc1)N1CCNC(=O)C1 (centres undefined)	nt	nt	nt	-2.8	nt	nt
COc1ccc(/C=N/Nc2ccccn2)c(OC)c1OC	1.9	1.9	-7.1	2.2	2.3	nt
Cc1ccc(CNC(=O)[C@@H](Cc2ccccc2)NC(=O)[C@H]2O[C@@H](n3ccc(N)nc3=O)[C@H](O)[C@@H]2O)o1	17.5*	-1.1	4.9	nt	-1.9	14.3
O=C(CSc1nccn1-c1ccccc1)c1ccc(Cl)cc1	-4.5	5.6	-3.0	7.4	4.9	nt
Cc1ccc(C2Nc3cccc4cccc(c34)N2)s1	27.2*	8.2	15.3	14.0	5.1	12.6
COc1ccccc1C(=O)OCc1ccc2sc(C)nc2c1	-3.6	-3.8	-5.2	-0.4	-0.7	nt
C=CCn1c(SCC(=O)N(CC)C2CCS(=O)(=O)C2)nc2sc3c(c2c1=O)CCC3 (centres undefined)	17.9*	2.5	0.8	-4.8	0.1	9.5
Cc1ccc(-c2nn(-c3ccccc3)cc2/C=C/C(=O)Nc2nccs2)cc1	-12.4	3.4	2.1	-11.2	-5.7	nt
O=C(NNC(=O)C1CC1c1ccccc1)c1cccc([N+](=O)[O-])c1 (centres undefined)	18.1*	-0.8	1.4	4.2	-1.2	0.7
CCN=C1SC(CC(=O)Nc2ccc(N3CCOCC3)cc2)C(=O)N1CC (centres undefined)	18.9*	1.0	0.6	0.1	-7.2	-0.2
Cc1ccc(S(=O)(=O)N2[C@@H](c3ccc4c(c3)OCO4)C(C(=O)O)=C[C@H]2C(C)(C)C)cc1	11.6	3.4	31.2	-3.0	-1.9	nt
CC/C(=N\Nc1ccnc2cc(Cl)ccc12)c1ccc(O)cc1	7.6	0.2	8.6	5.0	3.8	nt
COc1cc(/C=N/NC(=O)c2ccc(N)cc2)ccc1OC(=O)c1cccc(C)c1	21.8*	5.1	3.1	-29.4	0.6	-2.3
CCOC(=O)CCC(=O)N1CCOCCN(C(=O)CCC(=O)OCC)CCOCC1	18.5*	4.3	-3.5	-0.2	8.0	6.4
Nc1[nH]c(C(=O)c2ccc(Br)cc2)c(-c2ccc(Br)cc2)c1C(=O)NCCc1c[nH]c2ccccc12	4.6	18.0	11.0	nt	2.1	nt
O=C(N=Nc1c(O)[nH]c2c(Cl)cc(Cl)cc12)c1ccccc1O	29.1*	19.8	6.1	nt	8.0	-2.6
CNNC(=S)Nc1cccc(C(F)(F)F)c1	-3.4	-8.3	1.0	nt	-0.3	nt
Brc1ccc(-c2csc(Nc3nc(-c4ccc(Br)cc4)cs3)n2)cc1	42.2*	7.4	5.1	-11.8	-7.4	11.2
